This is an account of results in ChEMBL document CHEMBL4354825, “Design and Synthesis of Basic Selective Estrogen Receptor Degraders for Endocrine Therapy Resistant Breast Cancer” (J Med Chem, 2019).

Assay [1] is described as follows: Antiproliferative activity against human MCF7:5C cells assessed as reduction in cell viability incubated for 7 days by Hoechst 33258 dye based assay relative to control. The format is functional. As to conditions: 168 h. The gist of the method: (§1)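 Cells were seeded at 5000 per well; MCF7:WS8 had been estrogen-stripped for 2 days first. Compounds were serially diluted in DMSO, with 0.01% DMSO as vehicle. The medium was removed on day 5 (MCF7:WS8) or day 7 (MCF7:5C), and cells were lysed by freezing at −80 °C overnight. DNA was measured by Hoechst 33258 fluorescence. Maximum efficacy was normalized to vehicle (0%) and no cells (100%); at least three biological replicates.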

A short description of assay [2]: Antiproliferative activity against human MCF7:WS8 cells assessed as reduction in cell viability incubated for 5 days by Hoechst 33258 dye based assay. The assay is classed as functional. As to conditions: MCF7:WS8, 120 h. The gist of the method:
as §1

The nature of assay [3]: Antiproliferative activity against human MCF7:WS8 cells assessed as reduction in cell viability incubated for 5 days by Hoechst 33258 dye based assay relative to control. The format is functional. The settings on record: MCF7:WS8, 120 h. The gist of the method: as §1
The target of assay [4] is T1, Estrogen receptor (Homo sapiens, UniProt P03372).
T1 sequence (P03372 whole entry): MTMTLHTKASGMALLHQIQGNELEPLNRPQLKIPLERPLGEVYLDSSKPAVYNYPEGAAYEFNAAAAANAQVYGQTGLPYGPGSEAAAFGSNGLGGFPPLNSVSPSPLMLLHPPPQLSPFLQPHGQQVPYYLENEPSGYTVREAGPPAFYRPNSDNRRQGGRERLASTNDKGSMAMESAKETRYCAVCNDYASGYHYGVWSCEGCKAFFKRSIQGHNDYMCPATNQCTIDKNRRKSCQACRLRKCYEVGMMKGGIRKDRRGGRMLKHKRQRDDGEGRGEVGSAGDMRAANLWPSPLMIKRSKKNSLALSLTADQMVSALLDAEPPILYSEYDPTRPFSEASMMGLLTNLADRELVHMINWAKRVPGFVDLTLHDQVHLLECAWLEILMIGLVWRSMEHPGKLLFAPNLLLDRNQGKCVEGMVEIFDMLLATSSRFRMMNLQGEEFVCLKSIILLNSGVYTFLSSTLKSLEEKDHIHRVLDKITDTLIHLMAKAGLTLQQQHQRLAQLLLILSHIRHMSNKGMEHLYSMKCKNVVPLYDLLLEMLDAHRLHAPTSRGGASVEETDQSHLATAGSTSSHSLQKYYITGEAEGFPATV
Nature of the assay: Inhibition of ERalpha in human MCF7:WS8 cells assessed as increase in degradation of ERalpha incubated for 24 hrs by In-Cell Western assay. The assay is classed as cell-based. The gist of the method:
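MCF7:WS8 cells were estrogen-stripped for 2 days and plated at 2.5 × 10^4 per well. ERα was detected by in-cell western (H10 antibody), with signal normalized to CellTag 700.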

In assay [5] the target is T2, Estrogen receptor (Homo sapiens) (UniProt P03372).
T2 sequence (whole entry): T1 sequence (P03372 whole entry)
Nature of the assay: Inhibition of ERalpha in human MCF7:WS8 cells assessed as increase in degradation of ERalpha incubated for 24 hrs by In-Cell Western assay relative to control. The assay is classed as cell-based. The gist of the method: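 MCF7:WS8 cells were estrogen-stripped for 2 days and plated at 2.5 × 10^4 per well. After 48 h they were treated for 24 h. ERα was detected by in-cell western (H10 antibody), with signal normalized to CellTag 700.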

For assay [6], the target named is T1, Estrogen receptor. Nature of the assay: Antagonist activity at ERalpha in human MCF7:WS8 cells incubated for 18 hrs by dual luciferase reporter gene assay relative to control. The format is cell-based. The gist of the method:
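MCF7:WS8 cells were estrogen-deprived for 3 days (phenol red-free RPMI, stripped FBS), then plated and grown 24 h. They were co-transfected for 6 h with a 3×vitellogenin ERE-firefly luciferase plasmid and a pRL-TK Renilla plasmid. Compounds were given in competition with 1 nM E2 for 18 h, then dual luciferase was read.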

The next assay is described as follows: cells. The settings on record: Homo sapiens, MCF7:5C, 168 h.

Structures are written as SMILES.

For the compound `O=C(c1ccccc1)c1sc2cc(O)ccc2c1Oc1ccc(OC2CN(CCCF)C2)cc1`, the values for the Emax in assay [1] and in assay [3] were 41% and 67%, respectively. For the same compound, the IC50 in assay [2] is 0.288 nM; on Estrogen receptor [4], 0.708 nM; at Estrogen receptor [6], 0.5 nM; in the assay “cells” (read-out: pIC50 (converted)), 0.162 nM. The Efficacy in assay [5] amounted to 88%.
As for `O=C(c1ccc(O)cc1)c1sc2cc(O)ccc2c1Oc1ccc(OCCN2CC(CF)C2)cc1`, the IC50 in assay [2] was 0.708 nM; at Estrogen receptor [4], 8.13 nM; against Estrogen receptor [6], 64 nM; in the assay “cells”, above 100 nM. Further, the Emax in assay [3] is 73%. For the same compound, the Efficacy in assay [5] worked out at 47%.
For the compound `O=C(c1ccccc1)c1sc2cc(O)ccc2c1Oc1ccc(OCCN2CC(CF)C2)cc1`, the Emax in assay [1] was found to be 48%; in assay [3] it was 64%. For the same compound, the IC50 in assay [2] is 0.174 nM; on Estrogen receptor [4] it was 1.02 nM; against Estrogen receptor [6] it was 4.3 nM; in “cells” (read-out: pIC50 (converted)), 0.263 nM. In assay [5], the Efficacy turned out to be 85%.
`O=C(c1cccc(F)c1)c1sc2cc(O)ccc2c1Oc1ccc(OCCN2CC(CF)C2)cc1`: the Emax in assay [1] was determined as 36%; in assay [3] it was 78%. In addition, the IC50 in assay [2] was 0.229 nM; in the assay “cells” (read-out: pIC50 (converted)) it was 0.295 nM.
Consider `Cc1cc(F)ccc1C(=O)c1sc2cc(O)ccc2c1Oc1ccc(OCCN2CC(CF)C2)cc1`, for which the results for the Emax in assay [1] and in assay [3] were 52% and 77%, respectively. Further, the IC50 in assay [2] is 0.251 nM; on Estrogen receptor [4], 3.63 nM; on Estrogen receptor [6], 2.7 nM; in “cells” (read-out: pIC50 (converted)), 0.363 nM. Also, the Efficacy in assay [5] was 95%.
On to `Cc1cc(F)ccc1C(=O)c1sc2cc(O)ccc2c1Oc1ccc(OC2CN(CCCF)C2)cc1`, for which the Emax in assay [1] was 45%; in assay [3], 69%. The IC50 in assay [2] was 0.17 nM; on Estrogen receptor [4] it was 9.33 nM; against Estrogen receptor [6], 5.2 nM; in “cells” (read-out: pIC50 (converted)), 0.117 nM. Further, in assay [5], the Efficacy is 95%.
Turning to `O=C(c1cccc(F)c1)c1sc2cc(O)ccc2c1Oc1ccc(OC2CN(CCCF)C2)cc1`, the IC50 in assay [2] is 0.141 nM; in “cells” (read-out: pIC50 (converted)), 0.182 nM. Besides, in assay [3], the Emax was 70%.
Consider `Cc1ccccc1C(=O)c1sc2cc(O)ccc2c1Oc1ccc(OCCN2CC(C)C2)cc1`, for which the Emax is 48% in assay [1] and 69% in assay [3]. In addition, the IC50 in assay [2] was 0.0417 nM; at Estrogen receptor [4], 0.257 nM; against Estrogen receptor [6] it was 1.9 nM; in “cells” (read-out: pIC50 (converted)), 0.263 nM. The Efficacy in assay [5] came to 81%.
Consider `Cc1cc(F)cc(C)c1C(=O)c1sc2cc(O)ccc2c1Oc1ccc(OCCN2CC[C@H](CF)C2)cc1`, for which the results for the Emax in assay [1] and in assay [3] were 42% and 70%, respectively. The IC50 in assay [2] is 0.407 nM; at Estrogen receptor [4], 3.02 nM; in “cells” (read-out: pIC50 (converted)), 1 nM. In addition, the Efficacy in assay [5] came to 42%.
As to `Cc1cc(F)cc(C)c1C(=O)c1sc2cc(O)ccc2c1Oc1ccc(OC2CN(C3CC3)C2)cc1`, the Emax came to 16% in assay [1] and 62% in assay [3]. The IC50 was 0.0631 nM in assay [2], 5.89 nM on Estrogen receptor [4], 11 nM against Estrogen receptor [6] and 0.141 nM in “cells” (read-out: pIC50 (converted)). In assay [5], the Efficacy was determined as 51%.
As to `Cc1ccccc1C(=O)c1sc2cc(O)ccc2c1Oc1ccc(OCCN2CC[C@@H](CF)C2)cc1`, the Emax in assay [1] is 67%; in assay [3], 85%. For the same compound, the IC50 in assay [2] is 0.0126 nM; on Estrogen receptor [4], 10.5 nM; in “cells” (read-out: pIC50 (converted)) it was 0.0871 nM. The Efficacy in assay [5] came out at 84%.
On to `Cc1ccccc1C(=O)c1sc2cc(O)ccc2c1Oc1ccc(OCCN2CCC2)cc1`, for which the figures for the Emax in assay [1] and in assay [3] were 31% and 70%, respectively. Besides, the values for the IC50 (in assay [2]; on Estrogen receptor [4]; in the assay “cells” (read-out: pIC50 (converted))) were 0.912 nM, 1.91 nM and 1.29 nM, respectively. The Efficacy in assay [5] stood at 37%.
